According to ChEMBL document CHEMBL5705886, “GSK1070916, a potent Aurora B/C kinase inhibitor with broad antitumor activity in tissue culture cells and human tumor xenograft models” (Mol Cancer Ther, 2009):
Calls of active or inactive are those of the source. The calls are words filed in the database; no cut-off is given here.

Assays:
HCT-116 = assay: Antiproliferative activity against human HCT-116 cells assessed as inhibition of cell viability measured for 6 to 7 days by cell titer glo assay; assay type: functional, cell-based
Procedure, shortened: (§1)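 Tumor lines plated in recommended growth media, overnight at 37°C, 5% CO2, then given serial dilutions; a T=0 plate read with CellTiter-Glo at dosing. After 6–7 d of exposure, viability read by CellTiter-Glo luminescence. No-cell wells subtracted, data expressed as % of DMSO control.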

EB2 = assay: Antiproliferative activity against human EB2 cells assessed as inhibition of cell viability measured for 6 to 7 days by cell titer glo assay; assay type: functional, cell-based; procedure, shortened: as §1
[1] = molecular target: Aurora kinase B/Inner centromere protein (Homo sapiens, UniProt Q96GD4); assay: Binding affinity to AurB/INCENP (unknown origin) assessed as inhibition constant; assay type: protein-complex assay
Sequence of Aurora kinase B/Inner centromere protein (Q96GD4 whole entry): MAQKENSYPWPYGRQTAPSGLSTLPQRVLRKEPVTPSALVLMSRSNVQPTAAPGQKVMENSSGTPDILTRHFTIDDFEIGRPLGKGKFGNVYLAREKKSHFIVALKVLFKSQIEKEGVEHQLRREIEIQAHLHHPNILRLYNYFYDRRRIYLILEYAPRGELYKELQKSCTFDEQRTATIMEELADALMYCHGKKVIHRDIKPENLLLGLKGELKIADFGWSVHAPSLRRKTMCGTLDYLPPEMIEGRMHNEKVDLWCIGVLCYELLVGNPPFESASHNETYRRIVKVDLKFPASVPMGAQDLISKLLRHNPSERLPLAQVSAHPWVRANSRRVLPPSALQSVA
Sequence of Aurora kinase B/Inner centromere protein (Q9NQS7 whole entry, further chain): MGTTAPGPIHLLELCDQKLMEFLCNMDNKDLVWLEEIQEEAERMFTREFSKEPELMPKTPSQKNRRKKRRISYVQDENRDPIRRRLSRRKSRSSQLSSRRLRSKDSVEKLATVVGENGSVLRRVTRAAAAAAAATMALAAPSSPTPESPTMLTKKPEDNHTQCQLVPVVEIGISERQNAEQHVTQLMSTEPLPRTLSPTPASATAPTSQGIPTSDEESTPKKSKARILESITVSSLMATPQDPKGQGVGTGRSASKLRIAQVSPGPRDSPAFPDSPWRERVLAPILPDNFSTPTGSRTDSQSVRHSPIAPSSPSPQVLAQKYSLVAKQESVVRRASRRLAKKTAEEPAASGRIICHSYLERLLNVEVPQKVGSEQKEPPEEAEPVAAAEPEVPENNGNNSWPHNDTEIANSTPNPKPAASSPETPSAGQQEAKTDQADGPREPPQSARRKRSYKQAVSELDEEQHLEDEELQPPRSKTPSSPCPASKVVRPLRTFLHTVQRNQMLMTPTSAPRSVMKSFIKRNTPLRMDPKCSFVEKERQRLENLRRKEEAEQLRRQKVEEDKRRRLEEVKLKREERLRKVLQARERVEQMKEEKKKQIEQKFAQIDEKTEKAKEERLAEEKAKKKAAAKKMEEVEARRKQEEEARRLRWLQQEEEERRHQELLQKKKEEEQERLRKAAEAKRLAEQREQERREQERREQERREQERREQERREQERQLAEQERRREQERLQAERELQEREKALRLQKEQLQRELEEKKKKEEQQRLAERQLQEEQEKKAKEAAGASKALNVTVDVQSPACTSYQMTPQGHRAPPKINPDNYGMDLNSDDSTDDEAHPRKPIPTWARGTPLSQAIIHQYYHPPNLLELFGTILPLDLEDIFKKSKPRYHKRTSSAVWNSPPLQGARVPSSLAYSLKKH

SEM cells = assay: Antiproliferative activity against human SEM cells assessed as inhibition of cell viability measured for 6 to 7 days by cell titer glo assay; assay type: functional, cell-based
Procedure, shortened: (§2)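 Cells seeded in recommended growth medium, held overnight at 37°C in 5% CO2, then exposed to serial dilutions of inhibitor for 6–7 d. A time-zero plate was read with CellTiter-Glo at dosing. Luminescent viability read at the end. No-cell wells subtracted as background, data expressed as percent of DMSO control.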

NCI-H630 = assay: Antiproliferative activity against human NCI-H630 cells assessed as inhibition of cell viability measured for 6 to 7 days by cell titer glo assay; assay type: functional, cell-based; procedure, shortened: as §2
COLO-320-HSR = assay: Antiproliferative activity against human COLO 320HSR cells assessed as inhibition of cell viability measured for 6 to 7 days by cell titer glo assay; assay type: functional, cell-based; procedure, shortened: as §1
NOMO-1 = assay: Antiproliferative activity against human NOMO-1 cells assessed as inhibition of cell viability measured for 6 to 7 days by cell titer glo assay; assay type: functional, cell-based; procedure, shortened: as §2
SK-MEL-2 = assay: Antiproliferative activity against human SK-MEL-2 cells assessed as inhibition of cell viability measured for 6 to 7 days by cell titer glo assay; assay type: functional, cell-based; procedure, shortened: as §2
Jurkat = assay: Antiproliferative activity against human Jurkat cells assessed as inhibition of cell viability measured for 6 to 7 days by cell titer glo assay; assay type: functional, cell-based
Procedure, shortened: (§3)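 Cells seeded in recommended growth medium, incubated overnight at 37°C in 5% CO2, then exposed to serial dilutions of inhibitor for 6–7 d. A parallel plate was read with CellTiter-Glo at compound addition as a T=0 value. The luminescent viability readout had no-cell background subtracted and was expressed as % of DMSO control.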

K562 [2] = assay: Antiproliferative activity against human K562 cells assessed as inhibition of cell viability measured for 6 to 7 days by cell titer glo assay; assay type: functional, cell-based; procedure, shortened: as §3
[3] = Antiproliferative activity against HUVEC cells assessed as reduction in cell viability measured after 6 days by cell titer glo assay; assay type: toxicity, cell-based; conditions: human
Procedure, shortened: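 HUVECs (primary) in EGM-2 with 2% FBS and supplements, assayed in cycling and nonproliferating states. Cycling: 500 cells/well seeded 1 d before dosing. Nonproliferating: 35,000 cells in half-area wells seeded 4 d ahead, fresh media next day and media changed 1 d before dosing. 2-fold dilutions 20000 to 0.15 nmol/L, 6 d at 37°C, 5% CO2. CellTiter-Glo 30 min, background-subtracted, % of DMSO control.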

WiDr = assay: Antiproliferative activity against human WiDr cells assessed as inhibition of cell viability measured for 6 to 7 days by cell titer glo assay; assay type: functional, cell-based
MCF7 = assay: Antitumor activity in human MCF7 cells xenografted in SCID mouse assessed as reduction in tumor growth at 50 to 100 mg/kg, ip administered once daily for 5 consecutive days with 2 days off scheduled for 3 cycles measured upto 60 days; assay type: functional, organism-based; conditions: dose 50-100 mg/kg, time <= 60.0 day
KCL-22 = assay: Antiproliferative activity against human KCL-22 cells assessed as inhibition of cell viability measured for 6 to 7 days by cell titer glo assay; assay type: functional, cell-based; procedure, shortened: as §3
Raji = assay: Antiproliferative activity against human Raji cells assessed as inhibition of cell viability measured for 6 to 7 days by cell titer glo assay; assay type: functional, cell-based; procedure, shortened: as §2
[4] = Toxicity in SCID nude mouse xenografted with human HCT-116 cells assessed as body weight loss at 25 to 100 mg/kg, ip administered once daily for 5 consecutive days with 2 days off scheduled for 3 cycles measured upto 60 days relative to control; assay type: organism-based; conditions: in vivo, 1440 h, dose 25-100 mg/kg, time < 60 day
A549 = assay: Effect on cell cycle distribution in human A549 cells assessed as increase in 4N DNA content at 2 to 5000 nM incubated for 24 to 72 hrs by flow cytometry based analysis; assay type: functional; conditions: dose 2-5000 nM, time 24-72 hrs
HL-60 = assay: Antiproliferative activity against human HL-60 cells assessed as inhibition of cell viability measured for 6 to 7 days by cell titer glo assay; assay type: functional, cell-based; procedure, shortened: as §3
[5] = Antiproliferative activity against human M-07e cells assessed as inhibition of cell viability measured for 6 to 7 days by cell titer glo assay; assay type: functional, cell-based; procedure, shortened: as §3
J-RT3-T3-5 = assay: Antiproliferative activity against human J-RT3-T3-5 cells assessed as inhibition of cell viability measured for 6 to 7 days by cell titer glo assay; assay type: functional, cell-based; procedure, shortened: as §3
[6] = Antiproliferative activity against human HS-Sultan cells assessed as inhibition of cell viability measured for 6 to 7 days by cell titer glo assay; assay type: functional, cell-based; procedure, shortened: as §3
[7] = Antiproliferative activity against human BCP-1 cells assessed as inhibition of cell viability measured for 6 to 7 days by cell titer glo assay; assay type: functional, cell-based; procedure, shortened: as §1
BC-3 = assay: Antiproliferative activity against human BC-3 cells assessed as inhibition of cell viability measured for 6 to 7 days by cell titer glo assay; assay type: functional, cell-based; procedure, shortened: as §1
[8] = Antiproliferative activity against human BDCM cells assessed as inhibition of cell viability measured for 6 to 7 days by cell titer glo assay; assay type: functional, cell-based; procedure, shortened: as §1
[9] = Antiproliferative activity against human PLB-985 cells assessed as inhibition of cell viability measured for 6 to 7 days by cell titer glo assay; assay type: functional, cell-based; procedure, shortened: as §2
[10] = Antiproliferative activity against human CRO-AP5 cells assessed as inhibition of cell viability measured for 6 to 7 days by cell titer glo assay; assay type: functional, cell-based; procedure, shortened: as §1
NCI-H1155 = assay: Antiproliferative activity against human NCI-H1155 cells assessed as inhibition of cell viability measured for 6 to 7 days by cell titer glo assay; assay type: functional, cell-based; procedure, shortened: as §3
SW480 = assay: Antiproliferative activity against human SW480 cells assessed as inhibition of cell viability measured for 6 to 7 days by cell titer glo assay; assay type: functional, cell-based; procedure, shortened: as §2
PANC-1 = assay: Antiproliferative activity against human PANC-1 cells assessed as inhibition of cell viability measured for 6 to 7 days by cell titer glo assay; assay type: functional, cell-based; procedure, shortened: as §2
COLO 205 = assay: Antiproliferative activity against human COLO 205 cells assessed as inhibition of cell viability measured for 6 to 7 days by cell titer glo assay; assay type: functional, cell-based; procedure, shortened: as §1
K562 [11] = assay: Antitumor activity in human K562 cells xenografted in SCID mouse assessed as reduction in tumor growth at 100 mg/kg, ip administered once daily for 5 consecutive days with 2 days off scheduled for 3 cycles measured upto 60 days; assay type: functional, organism-based; conditions: time 60.0 day
[12] = Antiproliferative activity against human CML-T1 cells assessed as inhibition of cell viability measured for 6 to 7 days by cell titer glo assay; assay type: functional, cell-based; procedure, shortened: as §1
HT-29 = assay: Antiproliferative activity against human HT-29 cells assessed as inhibition of cell viability measured for 6 to 7 days by cell titer glo assay; assay type: functional, cell-based; procedure, shortened: as §3

What does the source list for `CCn1cc(-c2ccnc3[nH]c(-c4cccc(CN(C)C)c4)cc23)c(-c2ccc(NC(=O)N(C)C)cc2)n1` [GSK-1070916]?
EC50 (HCT-116): 8 nM; EC50 (EB2): 2 nM; Ki [1]: 0.39 nM; EC50 (SEM cells): 3 nM; EC50 (NCI-H630): 127 nM; EC50 (COLO-320-HSR): 92 nM; EC50 (NOMO-1): 2 nM; EC50 (SK-MEL-2): 2 nM; EC50 (Jurkat): 3 nM; EC50 (K562 [2]): 13 nM; EC50 at 6 days [3]: 3900 nM; EC50 (WiDr): 3 nM; Activity (MCF7): inactive; EC50 (KCL-22): 5 nM; EC50 (Raji): 3 nM; Activity [4]: < 15%; Activity (A549): Active; EC50 (HL-60): 10 nM; EC50 [5]: 13 nM; EC50 (J-RT3-T3-5): 9 nM; EC50 [6]: 14 nM; EC50 [7]: 31 nM; EC50 (BC-3): 27 nM; EC50 [8]: 26 nM; EC50 [9]: 1 nM; EC50 [10]: 3 nM; EC50 (NCI-H1155): 40 nM; EC50 (SW480): 3 nM; EC50 (PANC-1): 13 nM; EC50 (COLO 205): 7 nM; Activity (K562 [11]): Active; EC50 [12]: 3 nM; EC50 (HT-29): 10 nM
